Results from ChEMBL document CHEMBL3526002, “Tissue distribution and identification of radioactivity components at elimination phase after oral administration of [¹⁴C]CS-1036, an α-amylase inhibitor, to rats” (Drug Metab Dispos, 2013).

Assays:
Set-up in all cases: dose 5 mg/kg, dosed compound name [14C]CS-1036, route oral
Details in all cases: in vivo
[1] = tested on: Plasma; experiment: Drug uptake in albino F344/DuCrlCrlj rat plasma assessed as ng equivalent of CS-1036 at 5 mg/kg, po after 168 hrs by liquid scintillation counting; type: ADME, organism-based
[2] = Drug uptake in albino F344/DuCrlCrlj rat bone marrow assessed as ng equivalent of CS-1036 at 5 mg/kg, po after 24 hrs by liquid scintillation counting; type: ADME, organism-based
[3] = tested on: Cerebrum; experiment: Drug uptake in albino F344/DuCrlCrlj rat cerebrum at 5 mg/kg, po after 24 hrs by liquid scintillation counting; type: ADME, organism-based
Outline: (§1)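 Single oral [14C]CS-1036 at 5 mg/kg was given to male rats (159–167 g; n = 3). Cerebrum was collected after aortic bleeding at 1, 4, 8, 24, 72, 168 or 336 h, weighed, and homogenized in 2 volumes of saline. A 0.5 ml aliquot was solubilized in Soluene-350 and counted by LSC with external-standard correction. Results are in ng equivalent/g tissue from specific activity and sample weight.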

[4] = tested on: Kidney; experiment: Drug uptake in albino F344/DuCrlCrlj rat kidney at 5 mg/kg, po after 1 hr by liquid scintillation counting; type: ADME, organism-based
[5] = Drug uptake in albino F344/DuCrlCrlj rat trachea assessed as ng equivalent of CS-1036 at 5 mg/kg, po after 4 hrs by liquid scintillation counting; type: ADME, organism-based
[6] = tested on: Lung; experiment: Drug uptake in albino F344/DuCrlCrlj rat lung at 5 mg/kg, po after 8 hrs by liquid scintillation counting; type: ADME, organism-based
[7] = tested on: Thymus; experiment: Drug uptake in albino F344/DuCrlCrlj rat thymus assessed as ng equivalent of CS-1036 at 5 mg/kg, po after 72 hrs by liquid scintillation counting; type: ADME, organism-based
[8] = tested on: Harderian gland; experiment: Drug uptake in albino F344/DuCrlCrlj rat harderian gland at 5 mg/kg, po after 24 hrs by liquid scintillation counting; type: ADME, organism-based
[9] = tested on: Pancreas; experiment: Drug uptake in albino F344/DuCrlCrlj rat pancreas at 5 mg/kg, po after 72 hrs by liquid scintillation counting; type: ADME, organism-based
[10] = tested on: Adrenal gland; experiment: Drug uptake in albino F344/DuCrlCrlj rat adrenal gland at 5 mg/kg, po after 4 hrs by liquid scintillation counting; type: ADME, organism-based
[11] = tested on: Lung; experiment: Drug uptake in albino F344/DuCrlCrlj rat lung assessed as ng equivalent of CS-1036 at 5 mg/kg, po after 336 hrs by liquid scintillation counting; type: ADME, organism-based
[12] = tested on: Small intestine; experiment: Drug uptake in albino F344/DuCrlCrlj rat small intestine assessed as ng equivalent of CS-1036 at 5 mg/kg, po after 8 hrs by liquid scintillation counting; type: ADME, organism-based
[13] = tested on: Thymus; experiment: Drug uptake in albino F344/DuCrlCrlj rat thymus at 5 mg/kg, po after 168 hrs by liquid scintillation counting; type: ADME, organism-based
[14] = tested on: Aorta; experiment: Drug uptake in albino F344/DuCrlCrlj rat aorta assessed as ng equivalent of CS-1036 at 5 mg/kg, po after 8 hrs by liquid scintillation counting; type: ADME, organism-based
[15] = Drug uptake in albino F344/DuCrlCrlj rat thyroid gland assessed as ng equivalent of CS-1036 at 5 mg/kg, po after 24 hrs by liquid scintillation counting; type: ADME, organism-based
[16] = tested on: Heart; experiment: Drug uptake in albino F344/DuCrlCrlj rat heart at 5 mg/kg, po after 72 hrs by liquid scintillation counting; type: ADME, organism-based
[17] = tested on: Zone of skin; experiment: Drug uptake in albino F344/DuCrlCrlj rat skin at 5 mg/kg, po after 1 hr by liquid scintillation counting; type: ADME, organism-based
[18] = tested on: Heart; experiment: Drug uptake in albino F344/DuCrlCrlj rat heart assessed as ng equivalent of CS-1036 at 5 mg/kg, po after 1 hr by liquid scintillation counting; type: ADME, organism-based
[19] = tested on: Stomach; experiment: Drug uptake in albino F344/DuCrlCrlj rat stomach at 5 mg/kg, po after 4 hrs by liquid scintillation counting; type: ADME, organism-based
[20] = tested on: Lung; experiment: Drug uptake in albino F344/DuCrlCrlj rat lung assessed as ng equivalent of CS-1036 at 5 mg/kg, po after 24 hrs by liquid scintillation counting; type: ADME, organism-based
[21] = Drug uptake in albino F344/DuCrlCrlj rat fat assessed as ng equivalent of CS-1036 at 5 mg/kg, po after 8 hrs by liquid scintillation counting; type: ADME, organism-based, Adipose tissue
Outline: (§2)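 Male F344/DuCrlCrlj rats (bought at 7 weeks, acclimatized 5–6 days; 159–167 g; n = 3 per time point) received a single oral dose of [14C]CS-1036 at 5 mg/kg. White adipose tissue was collected after abdominal aortic bleeding at 1, 4, 8, 24, 72, 168 or 336 h. Samples were counted by LSC with external-standard efficiency correction. Results were converted to ng equivalents per g from specific activity and sample weight.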

[22] = tested on: Pancreas; experiment: Drug uptake in albino F344/DuCrlCrlj rat pancreas at 5 mg/kg, po after 8 hrs by liquid scintillation counting; type: ADME, organism-based
[23] = tested on: Large intestine; experiment: Drug uptake in albino F344/DuCrlCrlj rat large intestine assessed as ng equivalent of CS-1036 at 5 mg/kg, po after 8 hrs by liquid scintillation counting; type: ADME, organism-based
[24] = tested on: Cerebrum; experiment: Drug uptake in albino F344/DuCrlCrlj rat cerebrum at 5 mg/kg, po after 336 hrs by liquid scintillation counting; type: ADME, organism-based; outline: as §1
[25] = tested on: Harderian gland; experiment: Drug uptake in albino F344/DuCrlCrlj rat harderian gland assessed as ng equivalent of CS-1036 at 5 mg/kg, po after 72 hrs by liquid scintillation counting; type: ADME, organism-based
[26] = tested on: Harderian gland; experiment: Drug uptake in albino F344/DuCrlCrlj rat harderian gland assessed as ng equivalent of CS-1036 at 5 mg/kg, po after 336 hrs by liquid scintillation counting; type: ADME, organism-based
[27] = tested on: Large intestine; experiment: Drug uptake in albino F344/DuCrlCrlj rat large intestine assessed as ng equivalent of CS-1036 at 5 mg/kg, po after 24 hrs by liquid scintillation counting; type: ADME, organism-based
[28] = Drug uptake in albino F344/DuCrlCrlj rat epididymis at 5 mg/kg, po after 8 hrs by liquid scintillation counting; type: ADME, organism-based
[29] = Drug uptake in albino F344/DuCrlCrlj rat epididymis assessed as ng equivalent of CS-1036 at 5 mg/kg, po after 72 hrs by liquid scintillation counting; type: ADME, organism-based
[30] = tested on: Large intestine; experiment: Drug uptake in albino F344/DuCrlCrlj rat large intestine at 5 mg/kg, po after 72 hrs by liquid scintillation counting; type: ADME, organism-based
[31] = Drug uptake in albino F344/DuCrlCrlj rat fat assessed as ng equivalent of CS-1036 at 5 mg/kg, po after 1 hr by liquid scintillation counting; type: ADME, organism-based, Adipose tissue; outline: as §2
[32] = Drug uptake in albino F344/DuCrlCrlj rat mandibular gland assessed as ng equivalent of CS-1036 at 5 mg/kg, po after 24 hrs by liquid scintillation counting; type: ADME, organism-based
[33] = Drug uptake in albino F344/DuCrlCrlj rat bone marrow at 5 mg/kg, po after 1 hr by liquid scintillation counting; type: ADME, organism-based
[34] = tested on: Spleen; experiment: Drug uptake in albino F344/DuCrlCrlj rat spleen assessed as ng equivalent of CS-1036 at 5 mg/kg, po after 8 hrs by liquid scintillation counting; type: ADME, organism-based
[35] = tested on: Cerebellum; experiment: Drug uptake in albino F344/DuCrlCrlj rat cerebellum assessed as ng equivalent of CS-1036 at 5 mg/kg, po after 8 hrs by liquid scintillation counting; type: ADME, organism-based

Radiolabel recovery [1]: 1.65 ngequiv/ml | Radiolabel recovery [2]: 19 ngequiv/g | Radiolabel recovery [3]: 19.3 ngequiv/g | Radiolabel recovery [4]: 520 ngequiv/g | Radiolabel recovery [5]: 10.4 ngequiv/g | Radiolabel recovery [6]: 64.8 ngequiv/g | Radiolabel recovery [7]: 6.6 ngequiv/g | Radiolabel recovery [8]: 290 ngequiv/g | Radiolabel recovery [9]: 186 ngequiv/g | Radiolabel recovery [10]: 33.3 ngequiv/g | Radiolabel recovery [11]: 3.93 ngequiv/g | Radiolabel recovery [12]: 36 ngequiv/g | Radiolabel recovery [13]: 12 ngequiv/g | Radiolabel recovery [14]: 42.1 ngequiv/g | Radiolabel recovery [15]: 20 ngequiv/g | Radiolabel recovery [16]: 27.5 ngequiv/g | Radiolabel recovery [17]: 38.3 ngequiv/g | Radiolabel recovery [18]: 1.1 ngequiv/g | Radiolabel recovery [19]: 129 ngequiv/g | Radiolabel recovery [20]: 12.8 ngequiv/g | Radiolabel recovery [21]: 4.6 ngequiv/g | Radiolabel recovery [22]: 325 ngequiv/g | Radiolabel recovery [23]: 8000 ngequiv/g | Radiolabel recovery [24]: 4.88 ngequiv/g | Radiolabel recovery [25]: 67 ngequiv/g | Radiolabel recovery [26]: 2.33 ngequiv/g | Radiolabel recovery [27]: 138 ngequiv/g | Radiolabel recovery [28]: 40.8 ngequiv/g | Radiolabel recovery [29]: 8.3 ngequiv/g | Radiolabel recovery [30]: 65.1 ngequiv/g | Radiolabel recovery [31]: 1.53 ngequiv/g | Radiolabel recovery [32]: 9 ngequiv/g | Radiolabel recovery [33]: 34.9 ngequiv/g | Radiolabel recovery [34]: 84.1 ngequiv/g | Radiolabel recovery [35]: 1.18 ngequiv/g
SMILES: C[C@H]1O[C@@H](O[C@H]2[C@H](O)[C@@H](O)[C@@H](O[14C@H]3[14C@H](O)[14CH2]N[14C@@H]3[14CH2]O)O[C@@H]2CO)[C@H](O)[C@@H](O)[C@@H]1O
